Assay results reported in ChEMBL document CHEMBL1127667, “Synthesis of benzo-fused benzodiazepines employed as probes of the agonist pharmacophore of benzodiazepine receptors” (J Med Chem, 1994).

Tests used:
[1] = target: T1, GABA-A receptor; anion channel (Mus musculus) (UniProt Q8BHJ7+P26048+Q8QZW7+P50571+Q9R0Y8+P22723+A2AMW3+P62812+Q9JLF1+P26049+P22933+Q9D6F4+P63080+P27681+P16305); assay: In vivo activity against GABA-A benzodiazepine receptor in mice; type: functional, organism-based; design: unit not given here
Method in brief: (§1)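 Adult male NIH/Swiss mice, groups of three to eight, given graded ip doses in diluted Emulphor/saline (1:9). Muscle relaxation tested on a wire at 12 min. PTZ given at 15 min: 80 mg/kg to test anticonvulsant action, 40 mg/kg to test proconvulsant action.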

[2] = target: GABA-A receptor; anion channel; assay: In vitro inhibitory concentration of compound against benzodiazepine receptor from rat cerebral cortex using [3H]- flunitrazepam was evaluated; type: tissue-based
Method in brief: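 Rat cerebral cortex membranes prepared in 50 mM Tris-citrate, pH 7.4, washed three times. About 0.1 mg protein incubated with [3H]flunitrazepam (~1 nM final) and NaCl at 0-4 °C for 60 min. Bound ligand collected by GF/B filtration. IC50 taken from at least six inhibitor concentrations. Mean ± SEM of at least three determinations.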

[3] = target: T1, GABA-A receptor; anion channel (Mus musculus); assay: In vivo activity of compound was evaluated against benzodiazepine receptor in mice; type: functional, organism-based; method in brief: as §1
[4] = species on record: Mus musculus; assay: Compound was tested for anticonvulsant effect in mice; type: functional
Method in brief: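 Male NIH/Swiss mice, 25-30 g, groups of three to eight, given graded ip doses in diluted Emulphor/saline (1:9) or vehicle. PTZ 80 mg/kg injected 15 min after dosing. Protection from PTZ-induced convulsions scored. ED50 derived from the dose-response.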

[5] = species on record: Mus musculus; assay: Compound was tested for myorelaxant effect in mice; type: functional
Method in brief: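 Male NIH/Swiss mice, 25-30 g, groups of three to eight, dosed ip with graded amounts in diluted Emulphor/saline (1:9) or vehicle. At 12 min, mice were hung by the forepaws on a 1.5-mm wire 60 cm above the bench. Three falls within 1 min counted as muscle relaxation. ED50 derived from the dose-response.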

| Structure (SMILES) | IC50 [2] [nM] | also measured |
| --- | --- | --- |
| O=C1CN=C(c2ccccc2)c2cc(Cl)cc(Cl)c2N1 | – | Activity [1]: 8 |
| C=Cc1ccc2c(c1)C(c1ccccc1)=NCC(=O)N2 | 24 | Activity [3]: Weak activity |
| CN1C(=O)CN=C(c2ccccc2F)c2cc3ccccc3cc21 | 55 | ED50 [4]: 15 mg/kg; ED50 [5]: 15 mg/kg |
| CN1C(=O)CN=C(c2ccccc2F)c2c(Cl)cccc21 | 150 | Activity [3]: 0 |
| O=C1CN=C(c2ccccc2)c2c(ccc3ccccc23)N1 | > 1000 | – |
| O=C1CN=C(c2ccccc2)c2cc3ccccc3cc2N1 | 400 | – |
| O=C1CN=C(c2ccccc2)c2c(Cl)cccc2N1 | 320 | Activity [3]: 0 |
| CN1C(=O)CN=C(c2ccccc2)c2cc3ccccc3cc21 | > 1000 | – |
| Cc1cc([N+](=O)[O-])cc2c1NC(=O)CN=C2c1ccccc1 | – | Activity [1]: 8.12 |
| Cc1cc2c(cc1C)C(c1ccccc1)=NCC(=O)N2 | – | Activity [1]: 132 |
| CN1C(=O)CN=C(c2ccccc2)c2cc(Cl)ccc21 | – | Activity [3]: 1.39 |
| O=C1CN=C(c2ccccc2F)c2c(ccc3ccccc23)N1 | > 1000 | – |
| Cc1cc2c(cc1Cl)NC(=O)CN=C2c1ccccc1F | 14 | Activity [3]: 0 |
| O=C1CN=C(c2ccccc2)c2ccc3ccccc3c2N1 | > 1000 | – |
| Cc1cc(C)c2c(c1)C(c1ccccc1)=NCC(=O)N2 | – | Activity [1]: 792 |
| O=C1CN=C(c2ccccc2F)c2cc(Cl)c(Cl)cc2N1 | 3.6 | – |
| CN1C(=O)CN=C(c2ccccc2)c2cc(Cl)c(Cl)cc21 | 40 | Activity [3]: Weak activity |
| O=C1CN=C(c2ccccc2)c2cc(-c3ccccc3)ccc2N1 | – | Activity [1]: 781 |
| O=C1CN=C(c2ccccc2F)c2cc3ccccc3cc2N1 | > 1000 | – |
| CCOC(=O)c1ncc2[nH]c3ccc(OCc4ccccc4)cc3c2c1COC | 5 | – |
| O=C1CN=C(c2ccccc2F)c2ccc3ccccc3c2N1 | 120 | – |
| CN1C(=O)CN=C(c2ccccc2F)c2ccc3ccccc3c21 | 260 | – |
| CN1C(=O)CN=C(c2ccccc2F)c2c1ccc1ccccc21 | > 1000 | – |
| CN1C(=O)CN=C(c2ccccc2)c2c1ccc1ccccc21 | > 1000 | – |
| CN1C(=O)CN=C(c2ccccc2)c2ccc3ccccc3c21 | > 1000 | – |
